Results taken from ChEMBL document CHEMBL2331513, “Trisubstituted Sulfonamides: a New Chemotype for Development of Potent and Selective CB2 Receptor Inverse Agonists” (ACS Med Chem Lett, 2013).
Calls of active or inactive are those of the source. The rule behind the calls is not given here.

How the values were obtained:
Cannabinoid receptor 1 = Cannabinoid receptor 1 (Homo sapiens, UniProt P21554); experiment: biochemical; type: cell-based, CHO
Cannabinoid receptor 2 [1] = target: T1, Cannabinoid receptor 2 (Homo sapiens, UniProt P34972); experiment: Displacement of [3H]CP-55940 from human CB2 receptor expressed in CHO cell membranes after 1 hr by scintillation counting analysis
T1 sequence (P34972 whole entry): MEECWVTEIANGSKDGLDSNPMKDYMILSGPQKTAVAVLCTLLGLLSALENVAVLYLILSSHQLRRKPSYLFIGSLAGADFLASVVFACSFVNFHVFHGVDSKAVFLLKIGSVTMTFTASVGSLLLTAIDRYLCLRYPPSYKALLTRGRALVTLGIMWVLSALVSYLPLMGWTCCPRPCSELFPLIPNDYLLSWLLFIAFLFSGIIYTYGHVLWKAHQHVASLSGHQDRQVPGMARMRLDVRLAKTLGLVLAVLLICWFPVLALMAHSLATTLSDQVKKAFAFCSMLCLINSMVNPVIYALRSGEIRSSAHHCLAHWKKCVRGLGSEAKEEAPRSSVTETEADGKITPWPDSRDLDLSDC

Homo sapiens = organism: Homo sapiens; experiment: Selectivity ratio of Ki for human CB1 receptor to Ki for human CB2 receptor
Method in brief: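 Ki at CB1 and CB2 each determined by [3H]CP-55,940 competition binding; selectivity index computed as Ki(CB1)/Ki(CB2).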

Mus musculus = organism: Mus musculus; experiment: Inhibition of RANKL/MCSF-induced osteoclastogenesis in C57BL/6 mouse BM-MNC after 7 days by TRAP staining-based inverted microscopic analysis; type: functional
Method in brief: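 Mouse bone marrow mononuclear cells driven to osteoclasts with mouse RANKL plus M-CSF, compound or vehicle control added; osteoclast formation scored; triplicate, means ± SD.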

Cannabinoid receptor 2 [2] = target: T1, Cannabinoid receptor 2; experiment: Inverse agonist activity at human CB2 receptor expressed in CHO cell membranes assessed as inhibition of forskolin-stimulated cAMP production after 45 mins by TR-FRET assay; type: functional, cell-based
Method in brief: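 Functional cAMP readout by LANCE signal in CHO cells stably transfected with human CB2, tested across a concentration range; EC50 from concentration–response; means ± SEM of one representative experiment of two or more, run in duplicate or triplicate.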

Cannabinoid receptor 2 [3] = target: T1, Cannabinoid receptor 2; experiment: Binding affinity to CB2 receptor (unknown origin)
Method in brief: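 Radioligand competition binding at CB2 using [3H]CP-55,940 as the labelled ligand; Ki derived from displacement; means ± SEM of at least three experiments, each run in duplicate.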

[4] = Inhibition of RANKL/MCSF-induced osteoclastogenesis in C57BL/6 mouse BM-MNC at 5 uM after 7 days by TRAP staining-based inverted microscopic analysis relative to control; type: functional; parameters: scale not given: the % may be the effect or the level left
Method in brief: (§1)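 Osteoclast formation assay using mouse bone marrow mononuclear cells stimulated with mouse RANKL plus M-CSF. Compounds were tested at 0.1, 1 and 5 μM, and inhibition was calculated relative to vehicle control. All experiments were run in triplicate and reported as mean ± standard deviation.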

[5] = Inhibition of RANKL/MCSF-induced osteoclastogenesis in C57BL/6 mouse BM-MNC at 1 uM after 7 days by TRAP staining-based inverted microscopic analysis relative to control; type: functional; parameters: scale not given: the % may be the effect or the level left
Method in brief: as §1

[6] = Inhibition of RANKL/MCSF-induced osteoclastogenesis in C57BL/6 mouse BM-MNC at 0.1 uM after 7 days by TRAP staining-based inverted microscopic analysis relative to control; type: functional; parameters: scale not given: the % may be the effect or the level left
Method in brief: as §1

PBMC = experiment: Cytotoxicity against human PBMC at 5 uM after 72 hrs by trypan blue assay; type: cell-based

Chain of Cannabinoid receptor 1 (P21554 whole entry): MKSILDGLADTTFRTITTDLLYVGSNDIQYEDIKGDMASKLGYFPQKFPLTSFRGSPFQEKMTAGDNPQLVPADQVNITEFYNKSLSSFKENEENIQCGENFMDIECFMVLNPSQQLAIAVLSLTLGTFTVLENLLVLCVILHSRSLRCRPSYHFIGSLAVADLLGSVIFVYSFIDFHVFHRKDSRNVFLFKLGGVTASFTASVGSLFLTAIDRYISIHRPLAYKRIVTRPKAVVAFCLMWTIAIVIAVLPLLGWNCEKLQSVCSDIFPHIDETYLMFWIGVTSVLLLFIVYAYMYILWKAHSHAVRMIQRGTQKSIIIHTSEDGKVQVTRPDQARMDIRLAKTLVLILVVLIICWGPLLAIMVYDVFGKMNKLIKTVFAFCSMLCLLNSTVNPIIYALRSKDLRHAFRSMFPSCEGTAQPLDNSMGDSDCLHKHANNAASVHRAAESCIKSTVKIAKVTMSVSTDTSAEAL

Structure (SMILES) | Ki (Cannabinoid receptor 1) [µM] | Ki (Cannabinoid receptor 2 [1]) [µM] | Ratio Ki (Homo sapiens) | further results
CCN(CC)c1ccc(CN(Cc2ccccc2)S(=O)(=O)c2ccc(F)cc2)cc1 | 0.93 | 0.102 | 9 | –
CCN(CC)c1ccc(CNS(=O)(=O)c2ccc(C)cc2)cc1 | – | 3.6 | – | –
CCN(CC)c1ccc(CN(Cc2ccccc2)S(=O)(=O)c2ccc(-c3ccccc3)cc2)cc1 | – | 0.166 | – | –
Cc1ccc(S(=O)(=O)N(Cc2ccccc2)Cc2ccc(N(CCCl)CCCl)cc2)cc1 | – | 0.166 | – | –
Cc1ccc(S(=O)(=O)N(Cc2ccc(N3CCCCC3)cc2)c2ccccc2)cc1 | – | 0.31 | – | –
CCN(CC)c1ccc(CN(Cc2ccccc2)Cc2ccccc2)cc1 | – | 0.15 | – | –
CCCCc1ccc(CN(Cc2ccccc2)S(=O)(=O)c2ccc(C)cc2)cc1 | – | 0.28 | – | –
CCN(CC)c1ccc(CN(Cc2ccc(Cl)c(Cl)c2)S(=O)(=O)c2ccc(C)cc2)cc1 | – | 0.39 | – | –
CCN(CC)c1ccc(CN(Cc2ccccc2)S(=O)(=O)c2ccc3ccccc3c2)cc1 | – | 0.19 | – | –
CCN(CC)c1ccc(CN(Cc2ccccc2)S(=O)(=O)c2ccc(OC(F)(F)F)cc2)cc1 | – | 0.577 | – | –
C=CCc1ccc(CN(Cc2ccccc2)S(=O)(=O)c2ccc(C)cc2)cc1 | – | 0.13 | – | –
O=S(=O)(c1ccc(Cl)cc1)N(Cc1ccc(N2CCCCC2)cc1)c1ccccc1 | – | 0.14 | – | –
CCN(CC)c1ccc(CN(Cc2ccc(Cl)cc2)S(=O)(=O)c2ccc(C)cc2)cc1 | – | 0.21 | – | –
CCN(CC)c1ccc(CN(Cc2ccc(F)cc2)S(=O)(=O)c2ccc(C)cc2)cc1 | 2.25 | 0.12 | 20 | –
CCOc1ccc(CN(Cc2ccccc2)S(=O)(=O)c2ccc(C)cc2)cc1 | – | 0.23 | – | –
CCN(CC)c1ccc(CN(Cc2ccccc2)S(=O)(=O)c2ccccc2)cc1 | – | 0.17 | – | –
CCCc1ccc(CN(Cc2ccccc2)S(=O)(=O)c2ccc(C)cc2)cc1 | – | 0.13 | – | –
Cc1ccc(S(=O)(=O)N(CCc2ccccc2)Cc2ccccc2)cc1 | – | – | – | Ki (Cannabinoid receptor 2 [3]): 0.75 µM
Cc1ccc(S(=O)(=O)N(Cc2ccccc2)Cc2ccc(C(C)C)cc2)cc1 | – | 0.23 | – | –
Cc1ccc(S(=O)(=O)N(Cc2ccccc2)Cc2ccc(OC(C)C)cc2)cc1 | – | 0.174 | – | –
Cc1ccc(S(=O)(=O)N(Cc2ccccc2)Cc2ccc(N(C)C)cc2)cc1 | – | 0.68 | – | –
CCN(CC)c1ccc(CN(Cc2ccccc2)S(=O)(=O)Cc2ccccc2)cc1 | – | 0.262 | – | –
CCN(CC)c1ccc(CN(Cc2ccccc2)S(=O)(=O)c2ccc(NC(C)=O)cc2)cc1 | – | 0.47 | – | –
CCN(CC)c1ccc(CN(Cc2ccc(N(CC)CC)cc2)S(=O)(=O)c2ccc(C)cc2)cc1 | – | 0.54 | – | –
CCN(CC)c1ccc(CN(c2ccccc2)S(=O)(=O)c2ccc(C)cc2)cc1 | 0.081 | 0.0055 | 15 | Activity [4]: 99.7%; Activity [5]: 83%; Activity [6]: 55%; Activity (PBMC): Non-toxic; EC50 (Cannabinoid receptor 2 [2]): 0.0082 µM
CCN(CC)c1ccc(CN(CCc2ccccc2)S(=O)(=O)c2ccc(C)cc2)cc1 | – | 0.12 | – | –

Further lines, with some results ahead:

Ki (Cannabinoid receptor 1) [µM] | Ki (Cannabinoid receptor 2 [1]) [µM] | Ratio Ki (Homo sapiens) | Structure (SMILES) | further results
0.57 | 0.0095 | 60 | CCN(CC)c1ccc(CN(Cc2ccco2)S(=O)(=O)c2ccc(C)cc2)cc1 | –
0.34 | 0.014 | 24 | CCN(CC)c1ccc(CN(c2ncc(C)s2)S(=O)(=O)c2ccc(C)cc2)cc1 | –
– | 0.094 | – | CCN(CC)c1ccc(CN(Cc2ccccc2)S(=O)(=O)c2ccc(OC(C)C)cc2)cc1 | –
0.61 | 0.014 | 44 | CCN(CC)c1ccc(CN(Cc2cccs2)S(=O)(=O)c2ccc(C)cc2)cc1 | –
0.66 | 0.075 | 9 | CCN(CC)c1ccc(CN(C2CCCCC2)S(=O)(=O)c2ccc(OC)cc2)cc1 | –
2 | 0.03 | 66 | CCN(CC)c1ccc(CN(c2ccccc2)S(=O)(=O)c2ccc(C(C)C)cc2)cc1 | –
0.5 | 0.036 | 14 | CCN(CC)c1ccc(CN(C2CCCC2)S(=O)(=O)c2ccc(C)cc2)cc1 | –
0.69 | 0.046 | 15 | CCN(CC)c1ccc(CN(Cc2ccccc2)S(=O)(=O)c2ccc(OC)cc2)cc1 | –
2.3 | 0.053 | 43 | CCN(CC)c1ccc(CN(Cc2ccccc2)S(=O)(=O)c2ccc(C)cc2)cc1 | –
0.56 | 0.034 | 16 | CCN(CC)c1ccc(CN(CC2CCCCC2)S(=O)(=O)c2ccc(C)cc2)cc1 | –
1.3 | 0.044 | 28 | Cc1ccc(S(=O)(=O)N(Cc2ccccc2)Cc2ccc(N3CCCCC3)cc2)cc1 | –
1.25 | 0.066 | 19 | C=CCN(Cc1ccc(N(CC)CC)cc1)S(=O)(=O)c1ccc(C)cc1 | –
0.21 | 0.018 | 12 | CCN(CC)c1ccc(CN(C2CCCCC2)S(=O)(=O)c2ccc(C)cc2)cc1 | –
0.84 | 0.02 | 42 | CCN(CC)c1ccc(CN(Cc2ccco2)S(=O)(=O)c2ccc(OC)cc2)cc1 | –
0.5 | 0.0054 | 92 | CCN(CC)c1ccc(CN(c2ccccc2)S(=O)(=O)c2ccc(OC)cc2)cc1 | Activity (Mus musculus): Active; EC50 (Cannabinoid receptor 2 [2]): 0.0025 µM
0.59 | 0.032 | 18 | COc1ccc(S(=O)(=O)N(Cc2ccc(N3CCCCC3)cc2)c2ccccc2)cc1 | EC50 (Cannabinoid receptor 2 [2]): 0.049 µM
0.43 | 0.073 | 6 | CCN(CC)c1ccc(CN(Cc2ccccc2)S(=O)(=O)c2ccc(Cl)cc2)cc1 | –
1.3 | 0.031 | 42 | CCN(CC)c1ccc(CN(Cc2ccco2)S(=O)(=O)c2ccc(C(C)C)cc2)cc1 | –
1.4 | 0.055 | 25 | CCN(CC)c1ccc(CN(C2CCCCC2)S(=O)(=O)c2ccc(C(C)C)cc2)cc1 | –
0.6 | 0.004 | 120 | CCN(CC)c1ccc(CN(c2ncc(C)s2)S(=O)(=O)c2ccc(OC)cc2)cc1 | Activity (Mus musculus): Active; EC50 (Cannabinoid receptor 2 [2]): 0.073 µM
0.52 | 0.071 | 7 | CCN(CC)c1ccc(CN(Cc2ccccc2)S(=O)(=O)c2ccc(C(C)C)cc2)cc1 | –
